High-throughput results from PubChem.
SIRT5 inh = SIRT5 desuccinylase inhibitors, primary screen, biochemical, fluorescence imaging, single point, set 5 | NAD-dependent protein deacylase sirtuin-5, mitochondrial (Homo sapiens), Q9NXA8 | Purified SirT5, succinyl-peptide AMC, trypsin-coupled fluorescence | inhibition, % at 15 µM | 1.1% of 330,000 active | AID 652115, 2013; in the data active = inhibition above about 15%; inconclusive = no clear call, values can overlap the other calls
Target sequence (Q9NXA8 whole entry, looked up): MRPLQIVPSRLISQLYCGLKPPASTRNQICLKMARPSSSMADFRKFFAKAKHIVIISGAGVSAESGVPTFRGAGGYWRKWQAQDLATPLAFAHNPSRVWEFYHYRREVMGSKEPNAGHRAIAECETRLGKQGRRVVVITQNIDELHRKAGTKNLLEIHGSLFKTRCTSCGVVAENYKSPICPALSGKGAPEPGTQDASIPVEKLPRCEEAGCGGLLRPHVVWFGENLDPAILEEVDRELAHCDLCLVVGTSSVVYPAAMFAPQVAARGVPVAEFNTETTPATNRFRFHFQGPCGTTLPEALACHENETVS
DENV2 CPE = inhibitors of DENV2 cytopathic effect, primary screen, cell-based, plate reader, single concentration | 1.7% of 350,000 active | CPE inhibition, % at 9.99 µM | DENV2-infected cells, cytopathic effect rescue | AID 651640, 2012; in the data active = CPE inhibition above about 20%, passing the limit was not always enough; inconclusive = no clear call, values can overlap the other calls; tested in BHK-21 cells;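 note: 0% = median of neutral control wells and 100% = median of positive control wells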
E-sel inducer = E-selectin induction in HUVECs, primary screen, imaging, HUVEC, immunofluorescence imaging, single point | P16581 | normalized: neutral wells 0, TNF-alpha wells 100 | activation, % at 7.58 µM | 0.37% of 260,000 active | AID 686992, 2013;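 active = mean E-selectin-positive cell signal at least 10% of the positive control, reached in at least 60% of replicates, without over 20% cell loss; inconclusive = no rule given, readout overlaps actives, possibly toxicity-flagged; inactive = the rest, including those meeting only one limit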
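Test system: HUVEC | Signal: Immunofluorescence imaging | Read-out: Percent E-selectin-positive cells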
Numbers without * were called inactive; ! = repeats disagree. The list is not random: actives were taken first. Their share in the collection is about 2.9%.

What do the screens show for `O=C(c1cccc([N+](=O)[O-])c1)c1cc2ccccc2o1`?
SIRT5 inh: 32*; DENV2 CPE: 46*; E-sel inducer: 0

How did O=C(CCN1C(=O)C2C3C=CC(C4CC34)C2C1=O)OCC(=O)c1ccccc1 (stereo not drawn) do in these assays?
SIRT5 inh: 5; DENV2 CPE: -7; E-sel inducer: 0

Results for Cc1c2ccccc2c(C)c2c1ccc1ccccc12 ?
SIRT5 inh: 10; DENV2 CPE: 9; E-sel inducer: 1

How did CN(C)c1ccc2c(c1)[C@@H]1C[C@H](CC(=O)NCc3ccc(Oc4ccccc4)cc3)O[C@@H](CO)[C@@H]1O2 do in these assays?
SIRT5 inh: 8; DENV2 CPE: 0

Results for CC(C)CC#Cc1ccc2c(c1)O[C@H](CN(C)Cc1ccc(F)cc1)[C@H](C)CN([C@@H](C)CO)S2(=O)=O ?
SIRT5 inh: inconclusive; DENV2 CPE: 16

What do the screens show for `C=CCOC(=O)C(=O)/C=C/c1ccc(F)cc1`?
SIRT5 inh: -3; DENV2 CPE: 1

Results for CCNC(=O)C1(C)CCN(Cc2ccc(-c3ccccc3)cc2)C1 (stereo not drawn) ?
DENV2 CPE: -14; E-sel inducer: 0

How did CCCN1[C@H](C(=O)NCC)[C@@H](CO)[C@@H]2Cn3c(ccc(-c4ccc(OC)cc4)c3=O)[C@@H]21 do in these assays?
SIRT5 inh: -14; DENV2 CPE: 8; E-sel inducer: -1

Results for COc1ccc(CN(C)C[C@@H]2Oc3ccc(NS(=O)(=O)c4ccc(OC)cc4)cc3CC(=O)N([C@@H](C)CO)C[C@H]2C)cc1 ?
SIRT5 inh: -1; DENV2 CPE: 5; E-sel inducer: 0

Results for C[C@@H]1CN([C@H](C)CO)C(=O)c2cc(NC(=O)Nc3ccc(C(F)(F)F)cc3)ccc2O[C@H]1CN(C)Cc1ccc2c(c1)OCO2 ?
SIRT5 inh: -7; DENV2 CPE: 1; E-sel inducer: 0

What do the screens show for `C[C@H](CO)N1C[C@H](C)[C@H](CN(C)Cc2ccc3c(c2)OCO3)Oc2ccc(NC(=O)CCCCCC(=O)Nc3ccccc3N)cc2CC1=O`?
DENV2 CPE: 25*; E-sel inducer: 1

What do the screens show for `COc1ccc(-c2cnc3c(NC(C)=O)cc(-c4ccccc4OC)cn23)cc1OC`?
SIRT5 inh: -4; DENV2 CPE: 30*; E-sel inducer: 0

Results for CCOC(=O)C1=CCN(S(=O)(=O)c2ccc(Br)cc2)C1c1cccc(C)c1 (stereo not drawn) ?
DENV2 CPE: -3; E-sel inducer: 0

What do the screens show for `O=[N+]([O-])c1ccccc1S(=O)(=O)Nc1cccc(-c2ccc3nncn3n2)c1`?
SIRT5 inh: -1; DENV2 CPE: 65*

What do the screens show for `C=COC(=O)c1sc2nc(C)cc(C)c2c1N`?
SIRT5 inh: -5; DENV2 CPE: 3

What do the screens show for `CO[C@H]1CN(C)C(=O)c2cc(NC(=O)Nc3cccc(F)c3)ccc2OC[C@H](C)N(C)C[C@H]1C`?
SIRT5 inh: -1; DENV2 CPE: 29*; E-sel inducer: 0

How did CCOc1ccc(-n2c(SCC(N)=O)nnc2-c2cccnc2)cc1 do in these assays?
SIRT5 inh: -1; DENV2 CPE: 23*; E-sel inducer: 0

How did O=C(Nc1ccc(F)cc1)N1[C@@H]2CNC[C@H]1C2c1ccc(/C=C/c2ccccc2)cc1 (stereo partly drawn) do in these assays?
SIRT5 inh: 3; DENV2 CPE: -10; E-sel inducer: 0

Results for CCCC(NC(=O)Cc1c(C)c2cc3c(C)c(C)oc3c(C)c2oc1=O)C(=O)N[C@@H](Cc1ccccc1)C(=O)O (stereo partly drawn) ?
SIRT5 inh: 3; DENV2 CPE: 49*

Results for C[C@@H]1CN([C@H](C)CO)C(=O)c2c(c3ccccc3n2C)-c2ccccc2CO[C@@H]1CN(C)S(=O)(=O)c1ccc(C(F)(F)F)cc1 ?
SIRT5 inh: 32*; DENV2 CPE: -6; E-sel inducer: 0

How did Cc1ccc(C(=O)/C=C/Nc2ccccc2C(N)=O)o1 do in these assays?
SIRT5 inh: -2; DENV2 CPE: -6

How did Cc1cccc(C)c1NC(=O)CN1CCN(C(=O)CN2C(=O)NC3(CCCCC3C)C2=O)CC1 (stereo not drawn) do in these assays?
SIRT5 inh: -3; DENV2 CPE: 25*; E-sel inducer: 1

What do the screens show for `Cn1c(CCNC(=O)C2CCCCC2)nc2cc([N+](=O)[O-])ccc21`?
SIRT5 inh: 0; DENV2 CPE: 4; E-sel inducer: -2

How did COc1ccc(Br)cc1CNc1ccc(N2CCOCC2)cc1 do in these assays?
SIRT5 inh: -1; DENV2 CPE: 3; E-sel inducer: 0

How did COc1cccc(N2CC(C(=O)Nc3nnc(SCC(=O)N4CCCC4)s3)CC2=O)c1 (stereo not drawn) do in these assays?
SIRT5 inh: 17*; DENV2 CPE: 1; E-sel inducer: 0

What do the screens show for `Cc1ccc(S(=O)(=O)Nc2ccc(-n3c(C)nc4ccccc4c3=O)cc2)cc1`?
SIRT5 inh: -3; DENV2 CPE: 3; E-sel inducer: 2

How did COc1ccc(C2=NN(C(=O)c3ccncc3)C(c3ccccc3O)C2)cc1 (stereo not drawn) do in these assays?
SIRT5 inh: -1; DENV2 CPE: -3; E-sel inducer: 0

How did O=C(Cn1cc2c(n1)CCCC2)NC1CCN(Cc2ccccc2)CC1 do in these assays?
DENV2 CPE: 1; E-sel inducer: 0

Results for CC(C)c1ccc(/C=C/C(=O)NC(=S)NN2CCOCC2)cc1 ?
SIRT5 inh: -2; DENV2 CPE: 3; E-sel inducer: 0

Results for O=C(NCCN1CCCC1)[C@H]1[C@H](CO)[C@H]2Cn3c(cccc3=O)[C@@H]1N2C(=O)NC1CCCC1 ?
SIRT5 inh: 0; DENV2 CPE: 23*; E-sel inducer: 0

How did CCS(=O)(=O)N1CC(=O)N2[C@H](C1)[C@H](c1ccc(-c3ccc(F)cc3)cc1)[C@@H]2CO do in these assays?
SIRT5 inh: -2; DENV2 CPE: 2; E-sel inducer: 0

What do the screens show for `Cc1ccc(C(=O)NCCC(=O)N2CCC3(CC2)NCCc2[nH]cnc23)cc1`?
SIRT5 inh: 7; DENV2 CPE: 6; E-sel inducer: -1

Results for C[C@H](CO)N1C[C@H](C)[C@H](CN(C)S(=O)(=O)c2ccc(F)cc2)Oc2c(NC(=O)c3nc4ccccc4s3)cccc2C1=O ?
SIRT5 inh: 24*; DENV2 CPE: -10; E-sel inducer: 0

Results for C/C=C/c1ccc([C@H]2[C@@H](CNS(C)(=O)=O)N(CC3CCCC3)[C@H]2CO)cc1 ?
SIRT5 inh: 4; DENV2 CPE: 51*; E-sel inducer: 0

What do the screens show for `Cc1ccc(C(=O)O/N=C(\c2ccccc2)c2cccnc2)cc1`?
SIRT5 inh: 33*; DENV2 CPE: 9
